Laboratory results published in ChEMBL document CHEMBL4196166 (J Med Chem, 2018).
Calls of active or inactive are those of the source. The calls are words filed in the database; no cut-off is given here.

Assays:
[1] = molecular target: ENaC alpha subunit (epithelial sodium channel subunit alpha) (Homo sapiens, UniProt P37088); assay: Inhibition of S-3969-stimulated recombinant human ENaC alpha subunit expressed in HEK293 cells at 10 uM preincubated for 5 mins followed by S-3969 stimulation by FLIPR assay; type: cell-based; conditions: HEK293 cells expressing recombinant human ENaC alpha subunit
ENaC alpha subunit (epithelial sodium channel subunit alpha), sequence (P37088 whole entry): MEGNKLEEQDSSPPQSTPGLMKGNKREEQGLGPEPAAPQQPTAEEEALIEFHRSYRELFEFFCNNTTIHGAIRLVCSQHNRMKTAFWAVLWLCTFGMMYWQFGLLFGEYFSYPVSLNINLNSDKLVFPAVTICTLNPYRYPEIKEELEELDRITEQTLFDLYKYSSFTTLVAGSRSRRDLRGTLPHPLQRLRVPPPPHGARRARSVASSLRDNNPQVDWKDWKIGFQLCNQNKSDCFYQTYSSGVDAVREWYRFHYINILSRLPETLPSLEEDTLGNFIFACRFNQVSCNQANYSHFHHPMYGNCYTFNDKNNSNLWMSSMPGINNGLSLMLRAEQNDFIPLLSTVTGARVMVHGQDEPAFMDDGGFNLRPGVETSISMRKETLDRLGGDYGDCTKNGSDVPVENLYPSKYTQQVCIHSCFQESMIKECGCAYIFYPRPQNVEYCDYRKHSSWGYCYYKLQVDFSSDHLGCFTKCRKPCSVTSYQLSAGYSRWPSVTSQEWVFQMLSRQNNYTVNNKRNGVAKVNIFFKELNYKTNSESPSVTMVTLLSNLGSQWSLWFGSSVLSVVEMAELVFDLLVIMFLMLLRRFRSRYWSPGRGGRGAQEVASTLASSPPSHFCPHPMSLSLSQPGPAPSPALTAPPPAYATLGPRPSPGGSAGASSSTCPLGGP
How it was run: (§1)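 HEK-293 cells transfected with human ENaC α, β and γ cDNA together, plated at 20 000 cells/well, incubated overnight at 37 °C. Loaded with membrane-potential red dye for 30 min at 37 °C. Compound preincubated 5 min in HEPES-buffered salt solution (pH 7.4, 0.3% DMSO), then stimulated with 1 µM S-3969, read on FLIPR. Signal normalized to agonist alone (100%) and agonist plus 30 µM benzamil (0%). n = 4 wells.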

[2] = molecular target: ENaC gamma subunit (epithelial sodium channel subunit gamma) (Homo sapiens, UniProt P51170); assay: Inhibition of S-3969-stimulated recombinant human ENaC gamma subunit expressed in HEK293 cells at 10 uM preincubated for 5 mins followed by S-3969 stimulation by FLIPR assay; type: cell-based; conditions: HEK293 cells expressing recombinant human ENaC gamma subunit; how it was run: as §1
ENaC gamma subunit (epithelial sodium channel subunit gamma), sequence (P51170 whole entry): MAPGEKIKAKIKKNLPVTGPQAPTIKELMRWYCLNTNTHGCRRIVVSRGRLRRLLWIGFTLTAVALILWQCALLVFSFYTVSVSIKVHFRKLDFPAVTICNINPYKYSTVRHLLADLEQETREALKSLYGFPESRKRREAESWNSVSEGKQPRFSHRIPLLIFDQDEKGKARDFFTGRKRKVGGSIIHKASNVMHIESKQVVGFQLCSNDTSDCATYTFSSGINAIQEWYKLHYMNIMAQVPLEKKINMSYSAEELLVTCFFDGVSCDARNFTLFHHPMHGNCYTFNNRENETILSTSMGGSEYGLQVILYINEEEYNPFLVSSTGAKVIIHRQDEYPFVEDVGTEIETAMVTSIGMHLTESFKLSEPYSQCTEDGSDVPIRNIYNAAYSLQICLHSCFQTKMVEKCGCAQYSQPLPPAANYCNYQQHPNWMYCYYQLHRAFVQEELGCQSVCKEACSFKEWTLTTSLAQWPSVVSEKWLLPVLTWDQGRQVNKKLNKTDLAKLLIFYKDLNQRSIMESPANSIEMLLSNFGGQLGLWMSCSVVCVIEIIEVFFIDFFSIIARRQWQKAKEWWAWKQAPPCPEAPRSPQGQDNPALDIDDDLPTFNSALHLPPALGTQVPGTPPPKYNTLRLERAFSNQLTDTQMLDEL

HT-1080 = assay: Antimetastatic activity against luciferase-tagged human HT1080 cells xenografted in NOD.Cg-Prkdc<scid>-IL2rg<tm1Wjl>SzJAusb mouse assessed as inhibition of late-stage lung metastasis at 7.5 mg/kg/day, ip administered from day -1 to day 20 measured day 21
[3] = molecular target: ENaC beta subunit (epithelial sodium channel subunit beta) (Homo sapiens, UniProt P51168); assay: Inhibition of S-3969-stimulated recombinant human ENaC beta subunit expressed in HEK293 cells at 10 uM preincubated for 5 mins followed by S-3969 stimulation by FLIPR assay; type: cell-based; conditions: HEK293 cells expressing recombinant human ENaC beta subunit; how it was run: as §1
ENaC beta subunit (epithelial sodium channel subunit beta), sequence (P51168 whole entry): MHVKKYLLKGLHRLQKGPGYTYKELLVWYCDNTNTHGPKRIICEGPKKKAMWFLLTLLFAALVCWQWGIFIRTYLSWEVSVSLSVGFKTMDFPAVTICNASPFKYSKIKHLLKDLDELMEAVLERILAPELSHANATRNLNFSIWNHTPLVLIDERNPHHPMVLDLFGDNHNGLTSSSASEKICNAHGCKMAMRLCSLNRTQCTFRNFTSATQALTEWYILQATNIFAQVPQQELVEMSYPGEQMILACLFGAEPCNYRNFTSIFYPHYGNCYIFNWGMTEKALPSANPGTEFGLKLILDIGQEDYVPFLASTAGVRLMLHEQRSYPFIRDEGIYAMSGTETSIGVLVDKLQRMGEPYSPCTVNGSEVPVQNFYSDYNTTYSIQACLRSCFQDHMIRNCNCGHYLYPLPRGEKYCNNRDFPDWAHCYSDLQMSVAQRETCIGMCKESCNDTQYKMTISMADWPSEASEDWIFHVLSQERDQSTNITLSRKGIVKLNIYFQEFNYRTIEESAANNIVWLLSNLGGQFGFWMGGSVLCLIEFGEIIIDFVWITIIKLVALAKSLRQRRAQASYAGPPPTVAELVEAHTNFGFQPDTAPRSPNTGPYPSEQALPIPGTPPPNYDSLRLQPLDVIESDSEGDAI

Which results are given for `N=C(N)NC(=O)c1nc(Cl)c(N)nc1N` [AMILORIDE]?
inhibition at 5 min, 10 µM [1]: 68%; inhibition at 5 min, 10 µM [2]: 68%; inhibition (HT-1080): inactive; inhibition at 5 min, 10 µM [3]: 68%
